Bioassay records (PubChem)
Calb FLC = C. albicans growth inhibition with fluconazole, primary screen, CaCi-2 strain, Alamar Blue fluorescence. C. albicans CaCi-2 (fluconazole-resistant clinical isolate) + fluconazole, 48 h. growth inhibition, % (no concentration beside the values). hit rate 0.57% among 300,000;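 active = growth inhibition above about 58% in most replicates, limit read from the data, passing the limit was not always enough; inconclusive = exactly half the replicates above a set limit; inactive = most replicates below a set limit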;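 note: all wells also contain fluconazole at 8 µg/ml as a sub-toxic cotreatment; 0% = median of DMSO wells and 100% = median of geldanamycin control wells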
MIN6 prolif = inducers of MIN6 beta-cell proliferation, primary screen, ATP luminescence, uHTS; MIN6 cells proliferation, ATPlite luminescence, 48 h; cells starved in 0.2% serum; 100% = growth in 10% serum; proliferation, % at 10 µM; hit rate 0.29% among 330,000;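 active = compounds whose signal lies at least 3.5 SD above the mean of all wells on their plate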;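 note: 0% = DMSO-treated cells in low-serum medium and 100% = 10% serum control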
HTR2A ag = mouse Htr2a agonists via beta-arrestin recruitment, primary screen, cell-based, luminescence; CHO-K1 mHTR2A beta-arrestin complementation; percent of 30 µM serotonin response; AID 624169, 2012; activation, % at 7.6 µM; hit rate 0.66% among 360,000; 5-hydroxytryptamine receptor 2A (Mus musculus), P35363;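 active = activation above a run cutoff, the mean activation of all tested compounds plus 3 SD, cut at about 14% in these data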;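 note: 0% = plate median of compound wells and 100% = 30 µM serotonin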
SR-BI HDL uptake = inhibitors of SR-BI mediated HDL lipid uptake, primary screen, ldlA[mSR-BI] cells, fluorescence, single point. ldlA[mSR-BI] CHO cells, DiI-HDL uptake fluorescence, 3 h. AID 488896, 2010. inhibition, % at 12.5 µM. hit rate 0.96% among 320,000;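 active = mean replicate inhibition of at least 70% and a set share of replicates each scoring 70 or more; inconclusive = meets just one of the two criteria; inactive = fails both criteria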;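 note: 0% = median of neutral control wells and 100% = median of positive control wells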
Target sequence (Q61009 whole entry, looked up): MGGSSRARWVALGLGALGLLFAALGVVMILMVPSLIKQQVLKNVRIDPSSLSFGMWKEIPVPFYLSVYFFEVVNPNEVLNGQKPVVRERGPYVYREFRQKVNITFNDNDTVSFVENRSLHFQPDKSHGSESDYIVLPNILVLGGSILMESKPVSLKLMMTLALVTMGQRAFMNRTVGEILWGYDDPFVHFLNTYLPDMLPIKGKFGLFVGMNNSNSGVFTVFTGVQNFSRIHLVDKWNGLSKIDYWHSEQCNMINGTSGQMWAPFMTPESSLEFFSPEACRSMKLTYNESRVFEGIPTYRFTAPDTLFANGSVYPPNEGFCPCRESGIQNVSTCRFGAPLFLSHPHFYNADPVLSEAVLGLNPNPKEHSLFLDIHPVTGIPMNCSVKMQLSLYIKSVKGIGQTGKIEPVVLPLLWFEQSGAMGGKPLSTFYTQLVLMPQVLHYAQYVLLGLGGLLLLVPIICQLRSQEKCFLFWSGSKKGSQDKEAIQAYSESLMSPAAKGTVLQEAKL
SR-BI DiI-HDL act = activators of SR-BI mediated DiI-HDL uptake, primary screen, ldlA[mSR-BI] CHO cells, DiI fluorescence; 3 h; 100 = double the neutral-control signal; activation, % at 12.5 µM; hit rate 0.096% among 320,000;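 active = mean replicate activation of at least 60% and every replicate at or above 60%; inconclusive = mean or all-replicate condition met, but not both; inactive = mean below 60% and not all replicates reaching 60%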;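 note: 0% = median plate neutral-control signal and 100% = twice that signal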
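system = CHO ldlA[mSR-BI] cells, LDL receptor-null, SR-BI overexpressing | medium = Ham's F12 with 0.5% BSA, HEPES 25 mM, pH 7.4 | probe or stimulus = DiI-HDL 10 µg/mL | compound dosing = single-point compound dose | incubation = compound exposure 3 h, 37 °C | technique = DiI fluorescence, bottom read | read-out = cell-associated DiI fluorescence as measure of HDL uptake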
Insulin prom up = insulin promoter activators in MIN6 cells, imaging, high-content screening, mouse beta cells; z-score at 5 µM; hit rate 0.3% among 190,000; MIN6 insulin promoter-GFP reporter; active compounds read high;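 active = z-score above 3 at 5 µM with at least 500 cells counted in the well; inconclusive = wells under 500 cells, flagged as cytotoxic or low count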
Numbers without * were called inactive; ? = inconclusive; nt = no result shown. Most compounds without a hit are left out; they make up all but 2.4% or so of the library.

SMILES	Calb FLC	MIN6 prolif	HTR2A ag	SR-BI HDL uptake	SR-BI DiI-HDL act	Insulin prom up
O=C(Nc1cccc(NC(=O)c2ccccc2Cl)c1)c1ccc([N+](=O)[O-])o1	80*	-4	-6	59	-59	nt
COc1ccc(Nc2nc(-c3ccccc3O)nc3ccccc23)cc1	50	-7	6	52	-52	nt
Cc1nc2c(N)nn(C)c2nc1C	nt	nt	2	nt	nt	nt
Cc1sc2ncnc(Nc3ccc(N4CCOCC4)cc3)c2c1-c1ccccc1	16	-5	8	76*	-76	-0.02
COc1ccc(CNC(=O)Nc2nc(C(N)c3ccccc3)cs2)cc1 (configuration not stated)	nt	nt	-3	nt	nt	nt
Cc1ccc(OCCCC(=O)Nc2nc3ccccc3[nH]2)cc1	110*	-1	5	-25	25	0.12
COc1cc(C2C(C(=O)c3cc4ccccc4o3)=C(O)C(=O)N2c2cc(C)on2)cc(OC)c1OC (configuration not stated)	4	0	-5	-22	22	nt
O=C(Nc1ccc(NC(=O)N2CCN(c3ccccc3O)CC2)cc1)N1CCN(c2ccccc2O)CC1	28	-3	5	74*	-74	nt
CCCCOc1ccc(S(=O)(=O)NC(=O)C2(C)CCN2C(=O)Cc2cccs2)cc1 (configuration not stated)	nt	nt	5	nt	nt	nt
Cc1ccsc1C(=O)OCC(=O)Nc1sccc1C(N)=O	96*	-2	-4	-43	43	-0.43
COc1ccc(NC(=O)C2c3ccccc3OCC(=O)N2C2CC2)cc1 (configuration not stated)	nt	nt	0	nt	nt	nt
CCNC(=O)N(C)C[C@H]1N[C@@](CC)(C(=O)OC)[C@H]2C(=O)N(C)C(=O)[C@@H]12	nt	-2	-2	-7	7	nt
O=C(CNc1ccc(C(F)(F)F)cc1)Nc1cccc(S(=O)(=O)N2CCCCC2)c1	nt	nt	-5	nt	nt	nt
O=C1C=CC(=O)N1Cc1ccccc1	nt	-8	18*	-8	8	nt
COc1cc(OC)c(OC)cc1CNc1cc(C)ccc1OC	6	-5	1	72*	-72	-1.4
N#CCCN(C(=S)Nc1ccc(S(=O)(=O)N2CCOCC2)cc1)c1ccccc1F	nt	0	1	-15	15	nt
Cc1ccccc1NC(=O)CSc1nc(Nc2ccccc2)nc(N2CCOCC2)n1	-6	-2	-2	81*	-81	-0.76
COc1ccc(Br)cc1/C=N/NC(=O)CNC(=O)/C=C/c1ccccc1	-1	-3	-1	63	-63	0.04
CC(Oc1ccc(Cl)cc1)C(=O)N/N=C/c1ccsc1 (configuration not stated)	-18	0	2	-6	6	0.02
Cc1cc(C)nc(SCC(=O)OC(C)C(=O)Nc2ccccc2)n1 (configuration not stated)	0	-2	9	-62	62*	nt
O=C(NC(=S)N1CCN(c2nc(-c3ccccc3)cs2)CC1)c1cncc(Br)c1	-1	-6	-8	-2	2	-0.4
Cc1ccc(-c2nc(Nc3ccc(O)cc3)c3ccccc3n2)cc1	0	-7	0	107*	-107	nt
O=S(=O)(NCCN1CCCC1)c1ccc(Br)cc1	4	-4	-3	-62	62*	nt
CCOC(=O)N1CCN(C(=O)CN2C(=O)COc3ccc(S(=O)(=O)N4CCOCC4)cc32)CC1	-5	-5	6	-17	17	nt
COC(=O)Cc1c(C)nc2nc(NCc3ccccc3OC)[nH]n2c1=O	-3	0	3	-5	5	4.3*
SMILES	Calb FLC	MIN6 prolif	HTR2A ag	SR-BI HDL uptake	SR-BI DiI-HDL act	Insulin prom up
O=C(N/N=C/c1sc(N2CCOCC2)nc1-c1ccccc1)c1ccccc1Cl	?	-3	7	83*	-83	1.1
Cc1ccc(S(=O)(=O)Cc2c(C)noc2C)cc1	19	-1	-3	-15	15	nt
CCOc1cc(C=O)cc(N=Nc2cccc([N+](=O)[O-])c2)c1O	104*	-4	-3	6	-6	nt
COc1ccc(-c2ccc(=O)n(CC(=O)Nc3cccc(O)c3)n2)cc1OC	111*	0	-2	-6	6	nt
O=C(Nc1cc(Sc2ccccn2)cc([N+](=O)[O-])c1)c1cccc(Cl)c1	113*	0	-1	54	-54	-1.4
COCCCNC(=S)Nc1ccc(CC(=O)O)cc1	3	-1	-1	-11	11	0.33
CCOC(=O)c1sc(NC(=O)c2c(C)nn(Cc3ccccc3)c2C)cc1C	nt	-4	-3	82*	-82	nt
CCn1c(=N)n(CC(O)c2ccco2)c2ccccc21 (configuration not stated)	1	0	1	-23	23	0.83
O=C(Nc1ccccc1C(=O)O)c1cccc(NC(=O)c2ccccc2Cl)c1	1	-3	4	34	-34	nt
Cc1nn(-c2ccccc2)c(C)c1/C=N/NC(=O)CSc1nnc(SCc2cccc3ccccc23)s1	-36	0	6	73*	-73	-0.71
CCN(CC)C(=O)c1cn(C)c(=O)c2cc(OC)c(OC)cc12	-6	-5	-3	-16	16	-0.17
O=C1NC(=Nc2ccccc2)S/C1=C\c1ccccc1	-3	0	-1	-7	7	nt
COC(=O)[C@]12CCCCC=C1N(Cc1ccc(Cl)cc1Cl)C(=O)[C@H](CC(=O)NCCCCc1ccccc1)C2	nt	nt	-3	nt	nt	nt
COCCNc1nc(SCC(=O)N2CCN(c3ccccc3OC)CC2)nc2ccccc12	32	3	-4	72*	-72	-1.1
CCOc1ccc(CNC(=O)CCn2c(=O)oc3ccccc32)cc1	-24	2	-3	0	0	3.4*
O=C(CCc1ccccn1)NC1CCCc2c1cnn2-c1ccc(F)cc1F (configuration not stated)	-6	-3	-1	nt	nt	0.22
Nc1ccc(C(=O)Nc2ccccc2C(=O)O)cc1	-2	-4	7	-85	85*	0.27
CSCCC(C(=O)Nc1c(C)cccc1C)N1CCN(c2ccc(F)cc2)CC1 (configuration not stated)	nt	nt	6	nt	nt	nt
NC(=S)N/N=C1/CCSc2ccc3ccccc3c21	10	-5	-2	79*	-79	-0.88
